{"data": "Measured values from different studies", "cell line": "A549", "note": "pIC50: −log10 of the molar value."}
{"SMILES": "COc1ccccc1/C=C/CNCC(O)COc1cccc2ccccc12 (stereo not drawn)", "observed": "cell growth or viability", "method": "CCK-8", "time": "72 h", "pIC50": 4.77}
{"SMILES": "CC1=C(O)C(=O)C=C2C1=CC=C1[C@@]2(C)CC[C@@]2(C)[C@@H]3C[C@](C)(C(=O)OCCCCO)CC[C@]3(C)CC[C@]12C", "observed": "cell growth or viability", "method": "MTT", "time": "48 h", "pIC50": 5.51}
{"SMILES": "Cc1ccc(C)n1-c1ccc(C(=O)NNC=O)cc1", "observed": "cell growth or viability", "method": "MTT", "time": "72 h", "pIC50": 3.66}
{"SMILES": "CCC(=O)Nc1cc(Nc2nc(Nc3cnn(C)c3)c3sccc3n2)c(OC)cc1N(C)CCN(C)C", "observed": "cell growth or viability", "method": "MTT", "pIC50": 5.15}
{"SMILES": "O=C(N/N=C/CN1CCCCC1)Nc1cc2c(Nc3ccc(F)c(Cl)c3)ncnc2cc1O[C@H]1CCOC1", "observed": "cell growth or viability", "method": "MTT", "time": "72 h", "pIC50": 5.38}
{"SMILES": "COc1ccc(/C=C/C(=O)C(=Cc2ccc(F)cc2)C(=O)/C=C/c2ccc(OC)c(OC)c2)cc1OC", "observed": "colony formation", "time": "9 days", "pIC50": "> 6.70"}
{"SMILES": "COC(C)(C)CCC[C@](C)(O)[C@H]1CC[C@]2(C)[C@@H]1[C@H](O)C[C@@H]1[C@@]3(C)CC[C@H](O)C(C)(C)[C@@H]3CC[C@]12C", "observed": "cell growth or viability", "method": "MTT", "time": "72 h", "pIC50": 5.31}
{"SMILES": "CC1=C(O)C(=O)C=C2C1=CC=C1[C@@]2(C)CC[C@@]2(C)[C@@H]3C[C@](C)(C(=O)OCCCOc4ccccc4)CC[C@]3(C)CC[C@]12C", "observed": "cell growth or viability", "method": "MTT", "time": "48 h", "pIC50": 5.27}
{"SMILES": "O=C(NC(=S)N1CCCC1)c1ccc2ccccc2c1", "observed": "cell growth or viability", "time": "48 h", "pIC50": 5.37}
{"SMILES": "O=C(CN1C(=O)/C(=C/c2cccc(Br)c2)SC1=S)Nc1ccccc1", "observed": "cell growth or viability", "method": "MTT", "pIC50": 4.59}
{"SMILES": "CCn1c(-c2nnc(NC(=O)c3cc4c([nH]c5ccccc54)c(-c4cc(OC)c(OC)c(OC)c4)n3)s2)cc2ccccc21", "observed": "cell growth or viability", "method": "MTT", "time": "72 h", "pIC50": 4.96}
{"SMILES": "O=C(/C=C/C=C/c1ccc2c(c1)OCO2)N1CCCCC1", "observed": "cell growth or viability", "method": "SRB", "pIC50": 3.55}
{"SMILES": "C=CC(=O)Nc1cc(Nc2nc(N3CCc4sccc4C3)c3cccnc3n2)c(OC)cc1N1CCC(N(C)C)CC1", "observed": "cell growth or viability", "method": "MTT", "pIC50": 6.41}
{"SMILES": "O=C(N/N=C/CN1CCOCC1)Nc1cc2c(Nc3ccc(F)c(Cl)c3)ncnc2cc1O[C@H]1CCOC1", "observed": "cell growth or viability", "method": "MTT", "time": "72 h", "pIC50": 5.25}
{"SMILES": "Cc1c(OCC(F)(F)F)ccnc1COc1ccc(NC(=O)Nc2ccc(Cl)cc2)cc1", "observed": "cell growth or viability", "method": "MTT", "time": "72 h", "pIC50": 5.62}
{"SMILES": "O=C(/N=C1\\S/C(=C\\c2ccc(Cl)cc2)C(=O)N1C1CCCCC1)c1ccc2ccccc2c1", "observed": "cell growth or viability", "time": "48 h", "pIC50": 4.75}
{"SMILES": "COc1ccccc1OCCNC(=O)COc1cccc2[nH]c3ccccc3c12", "observed": "cell growth or viability", "method": "CCK-8", "time": "72 h", "pIC50": "< 4.00"}
{"SMILES": "C=CC(=O)Nc1cc(Nc2nccc(-c3cn(C)c4ccccc34)n2)c(OC)cc1N(C)CCN(C)C", "observed": "cell growth or viability", "method": "MTT", "pIC50": 6.42}
{"SMILES": "Brc1ccc(Nc2nc(NCc3ccccc3)nc(NCc3ccccc3)n2)cc1", "observed": "cell growth or viability", "method": "SRB", "time": "72 h", "pIC50": 4.83}
{"SMILES": "COc1ccccc1/C=C/CNCC(O)COc1cccc2ncccc12 (stereo not drawn)", "observed": "cell growth or viability", "method": "CCK-8", "time": "72 h", "pIC50": 4.55}
{"SMILES": "COc1c(C)cnc(COc2ccc(NC(=O)Nc3cccc(C(F)(F)F)c3)cc2)c1C", "observed": "cell growth or viability", "method": "MTT", "time": "72 h", "pIC50": 4.69}
{"SMILES": "O=C(/N=C1\\SCC(=O)N1C1CCCCC1)c1ccc2ccccc2c1", "observed": "cell growth or viability", "time": "48 h", "pIC50": 4.72}
{"SMILES": "COc1ccnc(COc2ccc(NC(=O)Nc3ccc(Cl)c(C(F)(F)F)c3)cc2)c1OC", "observed": "cell growth or viability", "method": "MTT", "time": "72 h", "pIC50": 4.81}
{"SMILES": "O=C(N/N=C/CN1CCCC1)Nc1cc2c(Nc3ccc(F)c(Cl)c3)ncnc2cc1O[C@H]1CCOC1", "observed": "cell growth or viability", "method": "MTT", "time": "72 h", "pIC50": 5.19}
{"SMILES": "COc1cc([C@@H]2c3cc4c(cc3[C@@H](O[C@@H]3O[C@@H]5CO[C@@H](C)O[C@H]5[C@H](O)[C@H]3O)[C@H]3COC(=O)[C@H]23)OCO4)cc(OC)c1O", "observed": "cell growth or viability", "method": "MTT", "time": "72 h", "pIC50": 6.27}
{"SMILES": "Cc1c(NC(=O)c2ccc(C(C)(C)C)cc2)cccc1-c1cn(C)c(=O)c(Nc2ccc(C(=O)N3CCOCC3)cc2)n1", "observed": "cell growth or viability", "pIC50": "< 5.00"}
{"SMILES": "O=c1[nH]cc(F)c(=O)[nH]1", "observed": "cell growth or viability", "method": "MTT", "time": "48 h", "pIC50": 4.43}
{"SMILES": "CCCCCCCCCCCC(=O)Oc1c(C)c(O)c(C(=O)/C=C/c2ccccc2)c(OC)c1C", "observed": "cell growth or viability", "method": "SRB", "time": "72 h", "pIC50": "< 4.30"}
{"SMILES": "O=C1NCCc2[nH]c(-c3ccncc3)cc21", "observed": "cell growth or viability", "pIC50": "< 5.00"}
{"SMILES": "CC(C)(C)NC(=O)NNC(=O)c1ccc(Nc2nccc(-c3ccc(Cl)cc3)n2)cc1", "observed": "cell growth or viability", "method": "MTT", "pIC50": 4.71}
{"SMILES": "Cc1ccc(-c2nn(-c3ccc(S(C)(=O)=O)cc3)cc2/C=N\\N=c2/[nH]c(-c3ccc([N+](=O)[O-])cc3)cs2)cc1", "observed": "cell growth or viability", "method": "MTT", "time": "48 h", "pIC50": 4.24}
{"SMILES": "COc1ccc(/C=C2\\SC(=S)N(CC(=O)Nc3ccccc3)C2=O)cc1", "observed": "cell growth or viability", "method": "MTT", "pIC50": 4.59}
{"SMILES": "O=C(NC(=S)Nc1ccccc1)c1ccc2ccccc2c1", "observed": "cell growth or viability", "time": "48 h", "pIC50": 5.16}
{"SMILES": "CCn1c(-c2nnc(NC(=O)c3cc4c([nH]c5ccccc54)c(-c4ccc(OC)cc4)n3)s2)cc2ccccc21", "observed": "cell growth or viability", "method": "MTT", "time": "72 h", "pIC50": 4.85}
{"SMILES": "CCC(=O)Nc1cc(Nc2nc(N3CCc4sccc4C3)c3cccnc3n2)c(OC)cc1N1CCSCC1", "observed": "cell growth or viability", "method": "MTT", "pIC50": 5.10}
{"SMILES": "CN(C)CCn1cccc1/C=N/NC(=O)Nc1cc2c(Nc3ccc(F)c(Cl)c3)ncnc2cc1O[C@H]1CCOC1", "observed": "cell growth or viability", "method": "MTT", "time": "72 h", "pIC50": 5.74}
{"SMILES": "CS(=O)(=O)c1ccc(-n2cc(/C=N/N=c3\\[nH]c(-c4ccc([N+](=O)[O-])cc4)cs3)c(-c3ccc([N+](=O)[O-])cc3)n2)cc1", "observed": "cell growth or viability", "method": "MTT", "time": "48 h", "pIC50": 4.65}
{"SMILES": "CCN(CC)CCn1cccc1/C=N/NC(=O)Nc1cc2c(Nc3ccc(F)c(Cl)c3)ncnc2cc1OC", "observed": "cell growth or viability", "method": "MTT", "time": "72 h", "pIC50": 6.37}
{"SMILES": "COc1ccc(C(=O)O[C@@H]2CN3Cc4c(cc5c(c4OC)OCO5)[C@@]24C=C[C@H](OC)C[C@@H]34)cc1", "observed": "cell growth or viability", "method": "WST-1", "pIC50": "< 5.00"}
{"SMILES": "COc1ccccc1/C=C/CNCC(O)COc1cccc2[nH]ccc12 (stereo not drawn)", "observed": "cell growth or viability", "method": "CCK-8", "time": "72 h", "pIC50": 4.57}
{"SMILES": "CN1C(=O)/C(=N\\NC(=O)c2cc3ccccc3[nH]2)c2cc(F)ccc21", "observed": "cell growth or viability", "pIC50": 5.55}
{"SMILES": "CCC(=O)Nc1cc(Nc2nc(N3CCc4sccc4C3)c3cccnc3n2)c(OC)cc1N1CCN(C(C)=O)CC1", "observed": "cell growth or viability", "method": "MTT", "pIC50": 5.15}
{"SMILES": "COCCCOc1ccnc(COc2ccc(NC(=O)Nc3cc(F)cc(F)c3)cc2)c1C", "observed": "cell growth or viability", "method": "MTT", "time": "72 h", "pIC50": 4.35}
{"SMILES": "CC1=C(O)C(=O)C=C2C1=CC=C1[C@@]2(C)CC[C@@]2(C)[C@@H]3C[C@](C)(C(=O)OCCCCCCO)CC[C@]3(C)CC[C@]12C", "observed": "cell growth or viability", "method": "MTT", "time": "48 h", "pIC50": "< 4.00"}
{"SMILES": "COc1ccccc1/C=C/CNCC(O)COc1ccccc1 (stereo not drawn)", "observed": "cell growth or viability", "method": "CCK-8", "time": "72 h", "pIC50": 4.76}
{"SMILES": "Cc1c(OCC(F)(F)F)ccnc1COc1ccc(NC(=O)Nc2cc(F)cc(F)c2)cc1", "observed": "cell growth or viability", "method": "MTT", "time": "72 h", "pIC50": 5.12}
{"SMILES": "COc1cccc(Oc2ccccc2NC(=O)CNC(=O)c2c(C)cc(C)cc2C)c1", "observed": "cell growth or viability", "pIC50": 5.33}
{"SMILES": "Oc1ccc(-c2csc(Nc3ccc4c(O)ncnc4c3)n2)cc1", "observed": "cell growth or viability", "method": "MTT", "pIC50": 4.51}
{"SMILES": "CN1C(=O)/C(=N\\NC(=O)c2cc3ccccc3[nH]2)c2ccccc21", "observed": "cell growth or viability", "pIC50": 5.39}
{"SMILES": "Cc1ccc(C)n1-c1ccc(-c2nnc(-c3c(Cl)cccc3Cl)[nH]2)cc1", "observed": "cell growth or viability", "method": "MTT", "time": "72 h", "pIC50": 3.64}
{"SMILES": "CCC(=O)Nc1cc(Nc2nc(N3CCc4sccc4C3)c3cccnc3n2)c(OC)cc1N(C)C", "observed": "cell growth or viability", "method": "MTT", "pIC50": "< 4.30"}
{"SMILES": "O=C(NNC(=O)c1ccc(Nc2nccc(-c3ccc(Cl)cc3)n2)cc1)NC1CCCCC1", "observed": "cell growth or viability", "method": "MTT", "time": "24 h", "pIC50": "< 4.40"}
{"SMILES": "COc1ccccc1CCCNCC(O)COc1cccc2[nH]c3ccccc3c12 (stereo not drawn)", "observed": "cell growth or viability", "method": "CCK-8", "time": "72 h", "pIC50": 4.93}
{"SMILES": "COc1cc2ncnc(Nc3ccc(F)c(Cl)c3)c2cc1NC(=O)N/N=C/c1cccn1CCN1CCOCC1", "observed": "cell growth or viability", "method": "MTT", "time": "72 h", "pIC50": 6.24}
{"SMILES": "C=CC(=O)Nc1cc(Nc2nc(N3CCc4sccc4C3)c3cccnc3n2)c(OC)cc1N(C)C", "observed": "cell growth or viability", "method": "MTT", "pIC50": "< 4.30"}
{"SMILES": "CN(C)C/C=N/NC(=O)Nc1cc2c(Nc3ccc(F)c(Cl)c3)ncnc2cc1O[C@H]1CCOC1", "observed": "cell growth or viability", "method": "MTT", "time": "72 h", "pIC50": 5.27}
{"SMILES": "C#Cc1cccc(Nc2ncnc3cc(OCCOC)c(OCCOC)cc23)c1", "observed": "cell growth or viability", "method": "MTT", "pIC50": 4.71}
